This is an account of results in ChEMBL document CHEMBL1649148, “Steady-state pharmacokinetics of abacavir in plasma and intracellular carbovir triphosphate following administration of abacavir at 600 milligrams once daily and 300 milligrams twice daily in human immunodeficiency virus-infected subjects” (Antimicrob Agents Chemother, 2009).

What all share (assay type): ADME, organism-based
The subject of data set [1] is Homo sapiens. In words: (§1) Drug level at the end of dosing interval in HIV infected patient at 600 mg QD by HPLC/MS/MS analysis. To be noted: in vivo. The gist of the method: (§2)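 Plasma abacavir at steady state in HIV-1-infected adults dosed orally 600 mg QD or 300 mg BID under fasting, serial samples predose to 24 h (plus 1 h) on days 1 and 11; validated HPLC-MS/MS, calibration 2.5–2,500 ng/ml; noncompartmental parameters from actual times, BID AUC0-24 taken as 2 × AUC0-τ.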

Data set [2] deals with Homo sapiens. Put plainly: (§3) Drug level at the end of dosing interval in HIV infected patient at 300 mg BID by HPLC/MS/MS analysis. The settings on record: in vivo. An outline of the steps: as §2
For data set [3], the species on record is Homo sapiens. Put plainly: Ratio of AUC in HIV infected male patient assessed as carbovir-triphosphate level per million cells to AUC in HIV infected male patient at 600 mg QD by HPLC/MS/MS analysis. To be noted: in vivo. An outline of the steps:
(§4)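 Per-subject ratio of intracellular CBV-TP AUC0-24 (PBMC, fmol/million cells, LC-MS/MS) to plasma abacavir AUC0-24 (HPLC-MS/MS), both by noncompartmental analysis from serial samples over 24 h on days 1 and 11 of oral 600 mg QD or 300 mg BID dosing in fasted HIV-1-infected adults.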

The species entered for data set [4] is Homo sapiens. Put plainly: Ratio of AUC in HIV infected patient assessed as assessed as carbovir-triphosphate level per million cells to AUC in HIV infected patient at 300 mg BID by HPLC/MS/MS analysis. To be noted: in vivo. An outline of the steps:
as §4

The test system of data set [5] is Homo sapiens. The data set is described as §3. The settings on record: in vivo. An outline of the steps: as §2
The source holds these as a separate data set.

A short description of data set [6]: (§5) AUC (0 to 24 hrs) in HIV infected patient at 600 mg QD by HPLC/MS/MS analysis. Also on record: time < 24 hr, dose 600 mg. The settings on record: male, human, plasma. The gist of the method:
as §2

The species entered for data set [7] is Homo sapiens. Put plainly: Ratio of AUC in HIV infected male patient assessed as assessed as carbovir-triphosphate level per million cells to AUC in HIV infected male patient at 300 mg BID by HPLC/MS/MS analysis. To be noted: in vivo. An outline of the steps:
as §4

For data set [8], the species on record is Homo sapiens. In words: Ratio of AUC in HIV infected female patient assessed as assessed as carbovir-triphosphate level per million cells to AUC in HIV infected female patient at 300 mg BID by HPLC/MS/MS analysis. To be noted: in vivo. An outline of the steps:
as §4

Data set [9] is described as follows: AUC (0 to 24 hrs) in HIV infected patient at 300 mg BID by HPLC/MS/MS analysis. Details: time < 24 hr, dose 300 mg. To be noted: human, plasma. An outline of the steps: as §2
The species named for data set [10] is Homo sapiens. In words: Ratio of AUC in HIV infected patient assessed as carbovir-triphosphate level per million cells to AUC in HIV infected patient at 600 mg QD by HPLC/MS/MS analysis. The settings on record: in vivo. The gist of the method:
as §4

The species named for data set [11] is Homo sapiens. Put plainly: Ratio of AUC in HIV infected female patient assessed as carbovir-triphosphate level per million cells to AUC in HIV infected female patient at 600 mg QD by HPLC/MS/MS analysis. The settings on record: in vivo. The gist of the method:
as §4

Data set [12] relates to Homo sapiens. Described as §1. To be noted: in vivo. An outline of the steps: as §2
The source holds these as a separate data set.

Data set [13] can be described thus: Cmax in HIV infected patient at 300 mg BID by HPLC/MS/MS analysis. To be noted: human, in vivo. Details: dose 300 mg. The gist of the method: as §2
A short description of data set [14]: Cmax in HIV infected patient at 600 mg QD by HPLC/MS/MS analysis. Also on record: dose 600 mg. The settings on record: human, in vivo. The gist of the method: as §2
Data set [15] in a line: as §5. To be noted: human, plasma. Also on record: dose 600 mg, time < 24 hr. The gist of the method: as §2
In data set [16] the test system is Homo sapiens. The description is as §3. The settings on record: in vivo. The gist of the method:
as §2
This is another data set of the same source.

Data set [17] has as its system Homo sapiens. Described as §1. The settings on record: in vivo. The gist of the method:
as §2
The source holds these as a separate data set.

Data set [18] is filed under the species Homo sapiens. In words: (§6) Cmax in HIV infected patient assessed as carbovir-triphosphate level per million cells at 300 mg BID by HPLC/MS/MS analysis. Also on record: dose 300 mg. The settings on record: in vivo. The gist of the method: (§7)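 Steady-state crossover in HIV-1-infected adults, oral abacavir 600 mg QD or 300 mg BID, fasted ≥10 h before and 2 h after dosing; blood drawn predose and 2–24 h postdose on days 1 and 11. PBMC isolated, counted in duplicate, lysed in ice-cold 70% methanol; CBV-TP measured by LC-MS/MS after anion exchange and alkaline phosphatase hydrolysis, converted to fmol/million cells; noncompartmental analysis.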

For data set [19], the species on record is Homo sapiens. Put plainly: (§8) Cmax in HIV infected patient assessed as carbovir-triphosphate level per million cells at 600 mg QD by HPLC/MS/MS analysis. To be noted: in vivo. Details: dose 600 mg. An outline of the steps:
as §7

Data set [20] is filed under the species Homo sapiens. The description is as §6. Also on record: dose 300 mg. The settings on record: in vivo. An outline of the steps: as §7
This is another data set of the same source.

In data set [21] the test system is Homo sapiens. In words: (§9) Drug level at end of dosing interval in HIV infected patient assessed as carbovir-triphosphate level per million cells at 300 mg BID by HPLC/MS/MS analysis. The settings on record: in vivo. The gist of the method: as §7
The species named for data set [22] is Homo sapiens. Put plainly: AUC (0 to 24 hrs) in HIV infected male patient assessed as carbovir-triphosphate level per million cells at 600 mg QD by HPLC/MS/MS analysis. Details: dose 600 mg, time < 24 hr. The settings on record: in vivo. An outline of the steps:
as §7

For data set [23], the species on record is Homo sapiens. Put plainly: AUC (0 to 24 hrs) in HIV infected female patient assessed as carbovir-triphosphate level per million cells at 300 mg BID by HPLC/MS/MS analysis. Details: dose 300 mg, time < 24 hr. The settings on record: in vivo.
For data set [24], the species on record is Homo sapiens. The description is as §6. To be noted: in vivo. Also on record: dose 300 mg. The gist of the method:
as §7
This is another data set of the same source.

The species entered for data set [25] is Homo sapiens. In words: (§10) AUC (0 to 24 hrs) in HIV infected patient assessed as carbovir-triphosphate level per million cells at 600 mg QD by HPLC/MS/MS analysis. Also on record: dose 600 mg, time < 24 hr. To be noted: in vivo. The gist of the method: as §7
The species entered for data set [26] is Homo sapiens. The description is as §8. Also on record: dose 600 mg. The settings on record: in vivo. An outline of the steps: as §7
The source holds these as a separate data set.

The species named for data set [27] is Homo sapiens. The description is as §10. Details: dose 600 mg, time < 24 hr. To be noted: in vivo. The gist of the method: as §7
This is another data set of the same source.

The species entered for data set [28] is Homo sapiens. The description is as §8. The settings on record: in vivo. Also on record: dose 600 mg. The gist of the method:
as §7
The source holds these as a separate data set.

The species entered for data set [29] is Homo sapiens. In words: (§11) AUC (0 to 24 hrs) in HIV infected patient assessed as carbovir-triphosphate level per million cells at 300 mg BID by HPLC/MS/MS analysis. The settings on record: in vivo. Also on record: dose 300 mg, time < 24 hr. The gist of the method: as §7
Data set [30] is filed under the species Homo sapiens. Described as §11. The settings on record: in vivo. Details: time < 24 hr, dose 300 mg. An outline of the steps: as §7
Data set [31] has as its system Homo sapiens. The description is as §9. The settings on record: in vivo. An outline of the steps: as §7
The source holds these as a separate data set.

For `Nc1nc(NC2CC2)c2ncn([C@H]3C=C[C@@H](CO)C3)c2n1` [ABACAVIR], the Ct was 0.009 µg/mL in the data set with Homo sapiens [1]; 0.015 µg/mL in the data set with Homo sapiens [2]; 0.018 µg/mL with Homo sapiens [5]; 0.009 µg/mL with Homo sapiens [12]; 0.026 µg/mL in the data set on Homo sapiens [16]; 0.008 µg/mL in the data set with Homo sapiens [17]. Moreover, the “Ratio AUC” value came out at 109 in the data set filed under Homo sapiens [3]; 103 in the data set filed under Homo sapiens [4]; 102 in the data set listed under Homo sapiens [7]; 105 in the data set filed under Homo sapiens [8]; 123 in the data set filed under Homo sapiens [10]; 158 in the data set filed under Homo sapiens [11]. Further, the AUC at 24 h in data set [6] is 7.26 µg·h/mL; in data set [9] (female), 10.9 µg·h/mL; in [9], 7.9 µg·h/mL; in [9] (male), 6.74 µg·h/mL; in data set [15] (female), 11.7 µg·h/mL; in [15] it was 8.52 µg·h/mL. Also, the Cmax in data set [13] is 1.84 µg/mL; in data set [13] (male), 1.59 µg/mL; in data set [14] (female) it was 4.83 µg/mL; in data set [14] it was 3.85 µg/mL; in data set [14] (male), 3.43 µg/mL.
As to `Nc1nc(=O)c2ncn([C@H]3C=C[C@@H](COP(=O)(O)OP(=O)(O)OP(=O)(O)O)C3)c2[nH]1` [CARBOVIR 5'-TRIPHOSPHATE, (-)-], the Cmax worked out at 82.5 fmol/10^6 cells in the data set filed under Homo sapiens [18]; 198 fmol/10^6 cells in the data set filed under Homo sapiens [19]; 49.3 fmol/10^6 cells in the data set listed under Homo sapiens [20]; 58.5 fmol/10^6 cells in the data set filed under Homo sapiens [24]; 114 fmol/10^6 cells in the data set filed under Homo sapiens [26]; 86.5 fmol/10^6 cells in the data set filed under Homo sapiens [28]. Besides, the AUC was found to be 1051 fmol·h in the data set listed under Homo sapiens [3]; 792 h·fmol/million cells in the data set listed under Homo sapiens [22]; 1138 h·fmol/million cells in the data set listed under Homo sapiens [23]; 1051 h·fmol/million cells in the data set filed under Homo sapiens [25]; 1851 h·fmol/million cells in the data set filed under Homo sapiens [27]; 688 h·fmol/million cells in the data set listed under Homo sapiens [29]. The AUC in the data set filed under Homo sapiens [30] amounted to 814 h·fmol/million cells. Moreover, the figures for the Ct with Homo sapiens [21] and in the data set on Homo sapiens [31] were 18.7 fmol/10^6 cells and 37.2 fmol/10^6 cells, respectively.
